Where “and” joins values, the source holds several entries; their conditions need not be identical. Identical values can stand only once. Calls of active or inactive are those of the source. No cut-off for these calls is given here.

Usually Ki stands for the dissociation constant of the complex between target and ligand, obtained from inhibition or displacement. Usually inhibition stands for the drop in the measured response relative to a control, in per cent. The IC50 is the point on the concentration scale where inhibition reaches its midpoint. One may read the LD50 as the dose expected to kill half of the subjects tested.

For data set [1], the target named is T1, 5-hydroxytryptamine receptor 6 (Homo sapiens, UniProt P50406). As to the kind of experiment: Displacement of [3H]-LSD from human 5HT6 receptor expressed in HEK293 cell membrane measured after 60 mins. Format: cell membranes. (In general: In a radioligand displacement assay an active substance lowers the binding of a labelled ligand.)
In data set [2] the target is T1, 5-hydroxytryptamine receptor 6. As to the kind of experiment: Displacement of [3H]-LSD from human 5HT6 receptor expressed in HEK293 cell membrane at 10^-5 M measured after 60 mins relative to control. Format: cell membranes. Particulars: dose 10.0 µM.
Data set [3] shares this target. As to the kind of experiment: Displacement of [3H]-LSD from human 5HT6 receptor expressed in HEK293 cell membrane at 10^-6 M measured after 60 mins relative to control. Particulars: dose 1.0 µM. The data set is classed as cell membranes. A digest of the protocol: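 Membranes of HEK-293 cells transiently expressing human 5-HT6R (4 µg protein) incubated in duplicate for 60 min at 37 °C with 2.5 nM [3H]-LSD and drug at 10^-6 or 10^-8 M. Buffer was 25 mM Tris-HCl pH 7.4 with 0.5 mM EDTA. Filtered on GF/C and washed with ice-cold Tris buffer. Non-specific binding defined with 100 µM serotonin.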

Data set [4] relates to Mus musculus. Briefly: Reversal of scopolamine-induced working memory deficit in NMRI mouse assessed as increase in spontaneous alteration at 10 mg/kg, ip measured after 30 mins by Y-maze test. The data set is classed as functional, organism-based. A digest of the protocol:
(§1)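 Compound 10 mg/kg ip in 0.9% NaCl given 30 min before test. Scopolamine 0.5 mg/kg or MK801 0.1 mg/kg given sc 20 min before test to induce the deficit. Mouse placed in a three-arm Y maze for a 5 min session; arm-entry sequence recorded by an observer to score spontaneous alternation. n = 9 per group.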

Data set [5] has as its target Cholinesterase (Equus caballus) (UniProt P81908). Briefly: Mixed type inhibition of equine BuchE at 10 to 500 nM using varying levels of butyrylthiocholine iodide as substrate by Lineweaver-Burk plot analysis. As to conditions: dose 10-500 nM. A digest of the protocol:
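Ellman method with equine BuChE. Butyrylthiocholine iodide varied from 0.1 to 1 mM, inhibitor at 10, 50, 100 and 500 nM. Double-reciprocal plots of 1/velocity versus 1/[substrate] used to assign the inhibition mode.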

For data set [6], the target named is T2, Cholinesterase (Homo sapiens, UniProt P06276). As to the kind of experiment: Inhibition of human BuChE at 10^-5 M using butyrylthiocholine iodide as substrate peincubated for 5 mins followed by substrate addition by DTNB-reagent based Ellman's method relative to control. As to conditions: dose 10.0 µM. A general note: DTNB colorimetry detects thiols as they appear.

Data set [7] addresses T3, Acetylcholinesterase (Homo sapiens, UniProt P22303). Briefly: Inhibition of human erythrocyte AChE at 10^-6 M using acetylthiocholine iodide as substrate peincubated for 5 mins followed by substrate addition by DTNB-reagent based Ellman's method relative to control. Particulars: dose 1.0 µM. A digest of the protocol: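 Human erythrocyte AChE diluted in 20 mM HEPES pH 8 with 0.1% Triton X-100 (0.05 U final). Preincubated 5 min at 25 °C with compound and 0.3 mM DTNB in phosphate buffer pH 7.4. Reaction started with 1 mM acetylthiocholine iodide.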

Data set [8] is filed under the species Homo sapiens. As to the kind of experiment: Selectivity index, ratio of IC50 for human BuChE to IC50 for human erythrocyte AChE.
In data set [9] the test system is Mus musculus. Briefly: Reversal of MK801-induced working memory deficit in NMRI mouse assessed as increase in spontaneous alteration at 10 mg/kg, ip measured after 30 mins by Y-maze test. The data set is classed as functional, organism-based. A digest of the protocol: as §1
The target in data set [10] is T1, 5-hydroxytryptamine receptor 6. Briefly: Antagonist activity at human 5HT6 receptor expressed in COS-7 cells assessed as inhibition of 5HT-induced cAMP accumulation preincubated for 7 mins followed by 5-HT addition and measured after 10 mins by HTRF assay relative to control. The data set is classed as functional, cell-based. Also noted: scale not given: the % may be the effect or the level left. Particulars: COS7, filed as antagonist. A digest of the protocol: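 COS-7 cells grown in DMEM with 10% dialyzed FCS, transiently transfected by electroporation with HA-tagged 5-HT6R plasmid, seeded. 24 h later, ligands added at 37 °C for 7 min. Then 5-HT (5.10^-7 M final) plus RO-20-1724 (0.1 mM final) added for 10 min at 37 °C. Cells lysed in 0.1% Triton X-100 and cAMP read by HTRF. Log IC50 is mean ± SEM of three experiments.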
For orientation: Cyclic AMP is a second messenger, typically raised through Gs and lowered through Gi signalling.

A short description of data set [11]: Stability of compound in PBS buffer at pH 7.4 assessed as equine BuChE mediated decarbamoylation of compound at 5 uM incubated for 24 hrs by HPLC-LC/MS analysis. Format: physicochemical. As to conditions: pH 7.4, 24 h. The method in brief: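 Compound (5 µM) incubated in PBS pH 7.4 at 25 °C with 250 U/mL BuChE, or without enzyme as control. After incubation, extracted with ethyl acetate, evaporated and taken up in acetonitrile. Analyzed by C18 reversed-phase HPLC (water/acetonitrile with 0.1% formic acid, detection 280 nm) and LC-MS.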

Data set [12] addresses T2, Cholinesterase. Briefly: Inhibition of human BuChE using butyrylthiocholine iodide as substrate peincubated for 5 mins followed by substrate addition by DTNB-reagent based Ellman's method.
Data set [13] concerns the target T3, Acetylcholinesterase. As to the kind of experiment: Inhibition of human erythrocyte AChE using acetylthiocholine iodide as substrate peincubated for 5 mins followed by substrate addition by DTNB-reagent based Ellman's method.
Data set [14] can be described thus: Effect on spontaneous locomotory activity in NMRI mouse at 1 to 10 mg/kg, ip measured for 30 mins. The data set is classed as ADME, organism-based. As to conditions: in vivo, 0.5 h, dose 1-10 mg/kg. A digest of the protocol:
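Mice dosed ip at 1, 3 or 10 mg/kg in 0.9% NaCl, 30 min before test; chlorpromazine 3 mg/kg as depressive reference. Locomotion counted as infrared beam breaks in individual cages of an actimeter over 30 min. n = 8 per group; analyzed by ANOVA.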

Data set [15] can be described thus: Toxicity of compound in ip dosed NMRI mouse assessed as mortality after 24 hrs. Format: organism-based. Particulars: in vivo. The method in brief: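 Mice in groups of four given 1, 10 or 100 mg/kg ip in 0.9% NaCl. Behavioral and neurological signs scored by standardized observation at 30 min, 3 h and 24 h. Approximate LD50 from mortality at 24 h. Amphetamine 2 mg/kg and chlorpromazine 10 mg/kg served as references.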

For data set [16], the target named is T1, 5-hydroxytryptamine receptor 6. As to the kind of experiment: Antagonist activity at human 5HT6 receptor expressed in COS-7 cells assessed as inhibition of 5HT-induced cAMP accumulation preincubated for 7 mins followed by 5-HT addition and measured after 10 mins by HTRF assay. Format: functional, cell-based, COS7. The method in brief:
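COS-7 cells grown in DMEM with 10% dialyzed FCS, transiently transfected by electroporation with HA-tagged 5-HT6R plasmid, seeded. 24 h later, ligands added at 37 °C for 7 min. Cells lysed in 0.1% Triton X-100 and cAMP read by HTRF. Log IC50 is mean ± SEM of three experiments.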

T3 sequence (P22303 whole entry): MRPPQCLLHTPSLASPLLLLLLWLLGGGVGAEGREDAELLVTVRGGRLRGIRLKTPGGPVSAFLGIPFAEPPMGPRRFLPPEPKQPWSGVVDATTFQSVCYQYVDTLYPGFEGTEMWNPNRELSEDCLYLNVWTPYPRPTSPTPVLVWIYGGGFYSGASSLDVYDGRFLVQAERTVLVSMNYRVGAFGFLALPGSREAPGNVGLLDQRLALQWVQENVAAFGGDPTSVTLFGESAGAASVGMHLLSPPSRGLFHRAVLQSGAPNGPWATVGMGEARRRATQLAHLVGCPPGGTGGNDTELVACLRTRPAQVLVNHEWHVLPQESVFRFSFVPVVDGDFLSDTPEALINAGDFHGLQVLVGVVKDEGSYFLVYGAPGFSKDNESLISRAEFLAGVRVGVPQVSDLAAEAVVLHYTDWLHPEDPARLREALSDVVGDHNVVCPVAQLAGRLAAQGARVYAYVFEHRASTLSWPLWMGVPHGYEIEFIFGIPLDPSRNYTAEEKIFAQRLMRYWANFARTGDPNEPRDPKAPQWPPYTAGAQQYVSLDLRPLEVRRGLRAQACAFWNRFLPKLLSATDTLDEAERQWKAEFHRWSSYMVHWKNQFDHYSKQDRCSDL
T1 sequence (P50406 whole entry): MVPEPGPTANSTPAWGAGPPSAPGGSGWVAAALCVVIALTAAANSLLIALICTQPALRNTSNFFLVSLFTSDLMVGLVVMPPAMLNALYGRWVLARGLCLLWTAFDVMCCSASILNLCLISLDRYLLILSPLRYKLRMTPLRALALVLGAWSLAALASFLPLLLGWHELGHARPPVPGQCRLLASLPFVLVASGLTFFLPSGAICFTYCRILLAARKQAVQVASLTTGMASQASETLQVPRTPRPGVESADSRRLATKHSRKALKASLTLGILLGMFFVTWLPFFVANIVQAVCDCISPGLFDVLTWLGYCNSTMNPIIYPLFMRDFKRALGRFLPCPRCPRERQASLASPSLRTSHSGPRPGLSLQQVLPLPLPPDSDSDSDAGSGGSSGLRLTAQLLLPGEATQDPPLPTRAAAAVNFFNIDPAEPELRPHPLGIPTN
T2 sequence (P06276 whole entry): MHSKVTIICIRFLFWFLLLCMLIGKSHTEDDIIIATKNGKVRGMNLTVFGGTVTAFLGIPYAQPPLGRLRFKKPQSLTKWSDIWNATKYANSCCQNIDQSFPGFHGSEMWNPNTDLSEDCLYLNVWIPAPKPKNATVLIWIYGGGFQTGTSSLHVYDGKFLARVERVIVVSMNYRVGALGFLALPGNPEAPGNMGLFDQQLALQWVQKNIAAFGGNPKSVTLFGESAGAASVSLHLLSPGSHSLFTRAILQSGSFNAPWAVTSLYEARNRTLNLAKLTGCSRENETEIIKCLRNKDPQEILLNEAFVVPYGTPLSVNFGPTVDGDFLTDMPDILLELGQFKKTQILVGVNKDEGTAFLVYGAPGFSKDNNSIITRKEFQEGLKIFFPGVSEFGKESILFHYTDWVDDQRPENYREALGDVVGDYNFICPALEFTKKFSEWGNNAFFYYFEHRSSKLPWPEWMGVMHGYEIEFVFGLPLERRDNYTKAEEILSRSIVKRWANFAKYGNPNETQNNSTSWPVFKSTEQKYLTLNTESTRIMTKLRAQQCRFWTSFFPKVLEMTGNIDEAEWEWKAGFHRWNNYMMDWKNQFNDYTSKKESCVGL
Sequence of Cholinesterase (Equus caballus) (P81908 whole entry): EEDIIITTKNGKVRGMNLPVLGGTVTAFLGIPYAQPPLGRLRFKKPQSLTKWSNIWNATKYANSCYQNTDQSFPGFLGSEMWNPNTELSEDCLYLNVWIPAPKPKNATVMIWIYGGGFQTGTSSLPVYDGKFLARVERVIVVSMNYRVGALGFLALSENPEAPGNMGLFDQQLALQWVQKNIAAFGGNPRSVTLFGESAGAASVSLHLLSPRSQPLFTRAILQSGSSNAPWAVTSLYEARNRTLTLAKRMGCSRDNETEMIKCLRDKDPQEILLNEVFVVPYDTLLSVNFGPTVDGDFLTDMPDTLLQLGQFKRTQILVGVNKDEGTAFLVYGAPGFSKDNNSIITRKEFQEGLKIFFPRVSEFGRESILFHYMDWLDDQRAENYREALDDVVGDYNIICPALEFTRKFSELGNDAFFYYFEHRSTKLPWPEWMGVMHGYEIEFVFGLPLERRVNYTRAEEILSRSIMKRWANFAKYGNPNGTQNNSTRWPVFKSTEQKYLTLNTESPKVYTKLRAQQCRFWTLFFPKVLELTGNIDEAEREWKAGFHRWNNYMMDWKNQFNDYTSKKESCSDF

In data set [1], `Oc1cccc(CNCCc2c[nH]c3cc(F)ccc23)c1` [listing 1 of 2 here] registered a Ki of 11.4 nM.

`CCN(C)C(=O)Oc1cccc(CNCCc2c[nH]c3cc(F)ccc23)c1` [listing 1 of 2 here]: the inhibition in [2] was 24% and 32%; in data set [3], 37%; in data set [3] (filed as antagonist) it was 53%; in [6] it was 93% and 97%; in data set [7], 9% and 5%. Also, the outcome in data set [4] was Active. Also, the inhibition result in [5] is “Active”. Moreover, the Ratio IC50 in data set [8] is 0.06 and 0.05. Besides, the result in [9] was inactive.

On to `Fc1ccc2c(CCNCc3cccc(OCc4ccccc4)c3)c[nH]c2c1`, for which the inhibition turned out to be 14% in data set [2], 103% in data set [3] (filed as antagonist), 2% in data set [6] and 4% in data set [7].

Turning to `Oc1cccc(CNCCc2c[nH]c3cc(F)ccc23)c1` [listing 2 of 2 here], the inhibition in [2] is 33%; in [2] (filed as antagonist), 48%; in data set [3] (filed as antagonist), 104% and 85%; in [6], 11% and 8%; in data set [7] it was 8% and 2%. Besides, in data set [4], the outcome was inactive. Besides, in data set [10], the Activity was determined as 87.2%. In [9], the outcome was Active.

`CCN(C)C(=O)Oc1cccc(CNCCc2c[nH]c3cc(F)ccc23)c1.O=C(O)/C=C/C(=O)O`: in data set [11], the Drug metabolism entry was “Metabolite_Detected”. Besides, the values for the IC50 in data set [12] and in data set [13] were 835 nM and 17600 nM, respectively. Besides, in [14], the Activity result is “Non-Toxic”. Moreover, the LD50 at 24 h in data set [15] is above 100 mg/kg.

Regarding `O=C(O)/C=C/C(=O)O.Oc1cccc(CNCCc2c[nH]c3cc(F)ccc23)c1`, in data set [14], the Activity result was “Non-Toxic”. Moreover, in [16], the IC50 was 2000 nM. The LD50 at 24 h in [15] is above 100 mg/kg. In [1], the affinity, expressed as Ki, was 4.3 nM.

Consider `CCN(C)C(=O)Oc1cccc(CNCCc2c[nH]c3cc(F)ccc23)c1` [listing 2 of 2 here], for which the IC50 in data set [12] amounted to 927 nM; in [13], 16500 nM.

With `Fc1ccc2c(CCNCc3cccc(OCC(F)(F)C(F)F)c3)c[nH]c2c1`, the inhibition in [2] (filed as antagonist) amounted to 88%; in data set [3] (filed as antagonist), 106%; in data set [7] it was 6%. In addition, in data set [10], the Activity turned out to be 101%.

`C[C@]12N[C@H](Cc3ccccc31)c1ccccc12` [DIZOCILPINE]: 16000 nM corresponded to half-maximal inhibition in data set [12] (IC50).
